# Env fusion inh = inhibitors of HIV-1 Env-driven cell-cell fusion, primary screen, HeLa-JRFL effector, CEM21 target cells, luciferase. hit rate 1.1% among 360,000. inhibition, % at 12.3 µM;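 active means mean replicate inhibition score of at least 50 and every replicate individually at or above 50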;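 further: 0% = plate neutral controls and 100% = maraviroc near 300 nM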
# PDI inh = inhibitors of human PDI, primary screen, biochemical, turbidity, single point, plate reader | Protein disulfide-isomerase (Homo sapiens), P07237 | PDI insulin aggregation turbidity, A650, 90 min | inhibition, % at 10 µM | hit rate 0.052% among 350,000 | AID 588391, 2011;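 active means mean inhibition across replicates of 30% or more, whatever share of single replicates reach that level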
# ERp5 inh = inhibitors of ERp5-driven insulin aggregation, primary screen, biochemical, turbidity, absorbance 650 nm, single point; AID 651711, 2012; Protein disulfide-isomerase A6 (Homo sapiens), Q15084; hit rate 0.05% among 350,000; inhibition, % at 9.99 µM; 90 min;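 active means mean replicate inhibition above about 25%, with every replicate also reaching it, limit read from the data, passing the limit was not always enough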
# Target sequence (Q15084 whole entry, looked up): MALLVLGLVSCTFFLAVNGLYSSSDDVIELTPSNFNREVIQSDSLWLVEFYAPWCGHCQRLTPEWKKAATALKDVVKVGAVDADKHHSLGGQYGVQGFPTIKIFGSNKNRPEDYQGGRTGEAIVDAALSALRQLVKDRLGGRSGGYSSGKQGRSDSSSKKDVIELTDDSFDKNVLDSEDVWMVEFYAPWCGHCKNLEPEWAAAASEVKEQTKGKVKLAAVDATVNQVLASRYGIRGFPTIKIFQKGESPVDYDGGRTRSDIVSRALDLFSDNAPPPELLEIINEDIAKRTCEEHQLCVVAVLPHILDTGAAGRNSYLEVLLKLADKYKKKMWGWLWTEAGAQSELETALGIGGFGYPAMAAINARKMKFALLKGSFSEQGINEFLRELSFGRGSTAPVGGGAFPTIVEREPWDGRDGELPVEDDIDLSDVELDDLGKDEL
# rRNA inh HTS = reduced GFP signal of wild-type E. coli, primary screen, bacterial rRNA inhibitor project, GFP/RFP fluorescence, OD600, single point; GFP signal change (wild-type ribosome), % (no concentration beside the values); E. coli WT GFP vs humanized-ribosome RFP mutants, 24 h; hits give low values; DMSO median 0, no signal -100; hit rate 1.6% among 350,000;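 active means significant combined selectivity score with lowered wild-type GFP, culture density cut under 30%, mutant RFP and density less affected; inactive means any of these conditions unmet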
# PvdQ acylase = P. aeruginosa PvdQ acylase inhibitors, primary screen, biochemical, fluorescence, plate reader and imaging, single point; inhibition, % at 10 µM; purified PvdQ acylase; hit rate 0.063% among 340,000; AID 488965, 2010; in the data active means inhibition above about 30%, passing the limit was not always enough;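 further: 0% = vehicle neutral wells and 100% = reference inhibitor wells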
# FN deposition inh = inhibitors of fibronectin matrix deposition, primary screen, AH1F cells, Alexa488-fibronectin fluorescence, plate reader | AH1F fibroblasts, overnight | hit rate 0.086% among 350,000 | inhibition, % at 12.6 µM;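 active means mean inhibition across replicates of 30% or more, regardless of how many single replicates reach that level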;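 further: positive control wells lacked labelled fibronectin entirely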
#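 Material: AH1F fibroblast monolayer depositing Alexa488-labelled fibronectin into matrix / Amount: 10000 AH1F cells per well / Signal: fluorescence 485/525 nm / Medium: DMEM, 2% serum / Compound: single dose, pinned / Incubation: 1 h cell adhesion before compound, then overnight fibronectin incubation / Reagent: Alexa488-FN, 24 nM final / Read-out: inhibition of fibronectin deposition signal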
# * = called active by the depositor; / = no result given; ! = not confirmed by another sample; [ ] = dose if it differs, or a comment. Shown are actives, neighbours in structure and some others; about 2.2% of the full set was active somewhere.
SMILES,Env fusion inh,PDI inh,ERp5 inh,rRNA inh HTS,PvdQ acylase,FN deposition inh
COC(=O)c1ccccc1NC(=O)N1CCN(c2ccc(OC)cc2)CC1,-5,-2,3,-26,-17,-3
Cc1cc(Cl)ccc1OCCCC(=O)Nc1cc(S(=O)(=O)N2CCOCC2)ccc1N1CCOCC1,114*,16,-3,-11,3,0
COc1cccc(-c2cnc3c(c2)C(=O)N([C@H](C)CO)C[C@H](C)[C@H](CN(C)C(=O)Nc2cccc4ccccc24)O3)c1,89*[16.7 µM],/,-4,-4,/,/
C[C@@H]1CN([C@@H](C)CO)C(=O)c2cc(NS(=O)(=O)c3ccc(F)cc3)ccc2O[C@@H]1CN(C)S(=O)(=O)c1cccs1,-33[16.7 µM],/,-5,-5,/,1
O=C1Nc2c(Cl)cc(Cl)cc2C12Nc1ccccc1S2 (configuration not stated),55*,/,2,/,/,-1
O=C(O)[C@H]1CCCC[C@H]1C(=O)Nc1ccc(Nc2ccccc2)cc1,-75,-5,/,/,-10,-2
N#Cc1cc(C(=O)c2ccccc2O)cn(-c2ccc(Cl)cc2)c1=O,1,0,4,-22,-12,1
C[C@@H]1CCCCO[C@@H](CN(C)Cc2ccncc2)[C@@H](C)CN([C@@H](C)CO)C(=O)c2cc(NC(=O)c3ccncc3)ccc2O1,-23[16.7 µM],/,-1,8,/,-9
CC(C)NC(=O)N(C)C[C@H]1OCCCC[C@H](C)Oc2ccc(NS(=O)(=O)c3ccccc3)cc2C(=O)N([C@@H](C)CO)C[C@@H]1C,6[16.7 µM],/,-2,-4,/,/
C=CCN=C1NC(c2ccc(Cl)cc2)C(C(=O)OC)=C(C)N1C (configuration not stated),55*,/,3,14,/,4
COc1ccc(S(=O)(=O)N[C@H]2C=C[C@H](CC(=O)NCc3ccccc3F)O[C@@H]2CO)cc1,-13[16.7 µM],/,0,-1,/,-5
C[C@H]1CN([C@@H](C)CO)C(=O)Cc2cc(NC(=O)C3CC3)ccc2O[C@@H]1CN(C)CC1CCCCC1,2[16.7 µM],/,-5,1,/,/
Cc1ccc(S(=O)(=O)N(C)C[C@H]2Oc3c(NC(=O)Nc4c(C)noc4C)cccc3C(=O)N([C@@H](C)CO)C[C@@H]2C)cc1,2[16.7 µM],/,-6,-1,/,/
COc1ccc(/C=C2\CCc3ccccc3C2=O)cc1Cn1cccn1,65*,-5,/,/,9,/
COC(=O)c1sc(N2C(=O)C(=O)/C(=C(/O)c3ccccc3)C2c2ccco2)nc1C (configuration not stated),15,1,-1,-34*,-11,-15
Cc1c(CC(=O)O)c(=O)oc2c(C)c3occ(-c4ccc(F)cc4)c3cc12,2,-3,-1,-25,-10,1
CC(C)C[C@@]12C(=O)N(c3cccc(Br)c3)C(=O)N1[C@H](c1ccc(Cl)cc1)[C@@H]1C(=O)N(C3CCCCC3)C(=O)[C@@H]12,70*,6,-1,1,-6,-5
O=C(NCCCN1CCCC1)c1ccc(CS(=O)(=O)c2c(Cl)cccc2Cl)o1,10,-6,26*,5,-2,6
CCc1nnc(NC(=O)c2nc(S(=O)(=O)Cc3cccc(C)c3)ncc2Cl)s1,63*,2,1,4,4,12
C[C@H]1CN([C@@H](C)CO)C(=O)Cc2cc(NC(=O)Nc3cccc4ccccc34)ccc2O[C@H]1CN(C)S(=O)(=O)c1ccccc1,71*[16.7 µM],/,-7,-1,/,/
COC(=O)c1ccc(Cl)c(NC(=O)c2cccc([N+](=O)[O-])c2C)c1,0,11,0,-1,-1,0
O=C1CCCC2=C1C(c1cccs1)Nc1ccccc1N2 (configuration not stated),87*,2,/,/,6,7
C=C1SC(Nc2c(C)cc(C)cc2C)=NC12CCCCC2,7,-8,2,-50*,-5,3
CCCC12C(=O)C(C)(C(c3ccccc3)=C1c1ccccc1)C1C(=O)N(c3ccc(C)cc3)C(=O)C12 (configuration not stated),83*,0,-3,0,-2,-3
COc1ccc(S(=O)(=O)N(C)C[C@@H]2Oc3ncc(/C=C/c4ccccc4)cc3C(=O)N([C@H](C)CO)C[C@@H]2C)cc1,55*![16.7 µM],/,-90,-3,/,-10
C[C@H](CO)N1C[C@H](C)[C@@H](CN(C)S(=O)(=O)c2cn(C)cn2)Oc2ccc(NC(=O)c3ccncc3)cc2CC1=O,8[16.7 µM],/,65*,2,/,/

# From PubChem
